From the array DNA melting data of Ke et al. (doi:10.1101/2024.01.08.574731)

How the values were obtained:
[1] = folding enthalpy; higher = less favourable; fluorescence melt of hairpins on a sequencing array, two-state fit; settings: sodium 0.088 M
How it was run: (§1)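 Folding enthalpy and melting temperature were estimated with bootstrapped two-state fits and combined across four replicates by inverse-variance weighting, with fitted temperatures raised by 9.35 °C to match UV melts. The data were Cy3 fluorescence of library hairpins, with annealed Cy3 and quencher oligos, on a sequenced MiSeq flow cell in 50 mM Na-HEPES pH 8.0, 25 mM NaCl, imaged in 2.5 °C steps up to 60 °C and normalised to pre-quench Cy3 and control constructs.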

[2] = melting temperature; fluorescence melt of hairpins on a sequencing array, two-state fit, raised by 9.35 °C to match UV melts; settings: sodium 0.088 M
How it was run: as §1

| Sequence | folding enthalpy [1] | Tm [2] |
| --- | --- | --- |
| CGCGACGGAAACGTAGCG (((.(((....))).))) | -38.6 kcal/mol | 58.6 °C |
| GATCGAACTATCGATC ((((((....)))))) | -43.8 kcal/mol | 50.3 °C |
| GCCTCGCGAAAGCCACGC ((.(.((....)).).)) | -6.05 kcal/mol | 20.5 °C |
| CGGAGCGGAAACGCCCCG (((.(((....))).))) | -30.8 kcal/mol | 55.8 °C |
| GTTTTTGGAAACAGAAAC ((((.((....)).)))) | -28.1 kcal/mol | 32.7 °C |
| GACGGTGGAAACACCGCC (.(((((....))))).) | -12.7 kcal/mol | 50.4 °C |
| GTAGCAGGAAACCGCTAC (((((.(....).))))) | -32.4 kcal/mol | 48.5 °C |
| GAACGCGAAAGCGTCTTC ((((((....)))..))) | -21.6 kcal/mol | 62.6 °C |
| GCCCGGCGAAAGCAGTGC ((.(.((....)).).)) | -18.2 kcal/mol | 40.5 °C |
| GATCGAGTCTCGATC ((((((...)))))) | -39.2 kcal/mol | 53.2 °C |
| GCAGTCGAAAGACGGTGC ((((((....)))..))) | -19 kcal/mol | 48.5 °C |
| CGAATCGGAAACGATCG (((.(((....)))))) | -32.4 kcal/mol | 45.6 °C |
| GGGCAGGGAAACCTGTCC ((.((((....)))).)) | -43.9 kcal/mol | 57.1 °C |
| GCCAATACGAAAGTAGGC (((..(((....)))))) | -25.6 kcal/mol | 44.2 °C |
| GATCTAATTCTAGATC ((((((....)))))) | -29.9 kcal/mol | 37 °C |
| GAACGCCGAAAGGCATTC (((.(((....))).))) | -17.8 kcal/mol | 43.3 °C |
| GCTGACGAAAGTCTAGC ((((((....))).))) | -22.1 kcal/mol | 51.9 °C |
| GTGGCTTCGAAAGAACAC (((..(((....)))))) | -8.99 kcal/mol | 29.7 °C |
| GTTATTGGAAACGATAAC (((((.(....).))))) | -21.5 kcal/mol | 38.7 °C |
| GAGCGCGGAAACGCGCCC (.(((((....))))).) | -5.64 kcal/mol | 59.7 °C |
| GATCACCATAGTGATC ((((((....)))))) | -42.2 kcal/mol | 58.5 °C |
| GTGCCAACGAAAGTTCAC (((..(((....)))))) | -4.38 kcal/mol | 36.3 °C |
| GGGAACGAAAGTTCGCCC ((((((....)))..))) | -14.8 kcal/mol | 46.4 °C |

| Sequence | folding enthalpy [1] | Tm [2] |
| --- | --- | --- |
| GATCCCGAGGGGATC ((((((...)))))) | -42.5 kcal/mol | 62.6 °C |
| GTGCCCGAAAGGGGCCAC ((((((....)))..))) | -10.9 kcal/mol | 47.7 °C |
| GCTTTGCGAAAGCTGAGC (((..((....))..))) | -15.2 kcal/mol | 56.8 °C |
| GGTGGCGAAAGCCCCACC ((((((....)))..))) | -11.1 kcal/mol | 49.8 °C |
| CGCTCGGAAACGATGCG ((((((....))).))) | -35.4 kcal/mol | 51.8 °C |
| GCCGGACCGAAAGGTGGC (((..(((....)))))) | -26.9 kcal/mol | 53.4 °C |
| GATCTTGGGTAAGATC ((((((....)))))) | -27.6 kcal/mol | 43.2 °C |
| GATCCTTCGGAGGATC ((((((....)))))) | -38.2 kcal/mol | 52.3 °C |
| GCTTCCGAAAGGAACAGC ((((((....)))..))) | -15.1 kcal/mol | 38.3 °C |
| GGGATGGGAAACCGTTCC ((.(.((....)).).)) | -27 kcal/mol | 39.1 °C |
| GCTGGGGGAAACCCCGGC ((.((((....)))).)) | -33.8 kcal/mol | 65.5 °C |
| GGCGTCCGAAAGGAAGCC (((.(((....))).))) | -34.7 kcal/mol | 67 °C |
| GGGAAAGGAAACTTTCCC (((((((....))))))) | -47 kcal/mol | 57.7 °C |
| GTATCCGAAAGGAACTAC ((((((....)))..))) | -14.3 kcal/mol | 33.4 °C |
| GATCTTAACAAGATC ((((((...)))))) | -31.9 kcal/mol | 45.6 °C |
| GCTATGCGAAAGCGTCGC ((.(.((....)).).)) | -18.1 kcal/mol | 43.2 °C |
| GCTGTTGGAAACGATAGC (((.(.(....).).))) | -20.9 kcal/mol | 32 °C |
| GGCACCGAAAGGTAGGCC ((((((....)))..))) | -29.7 kcal/mol | 52.7 °C |
| GCGTACGGAAACACACGC ((((..(....)..)))) | -28.7 kcal/mol | 38.8 °C |
| ATACAGAAATGTAT (((((....))))) | -10.4 kcal/mol | 25.3 °C |
| GTCGAACGAAAGTTAGAC (((.(((....))).))) | -33.1 kcal/mol | 52.6 °C |
| GCATGCCCGAAAGGGTGC (((..(((....)))))) | -14.3 kcal/mol | 44.4 °C |
| GGATGAGGAAACTTATCC ((((.((....)).)))) | -33.4 kcal/mol | 38.6 °C |

| Sequence | folding enthalpy [1] | Tm [2] |
| --- | --- | --- |
| GGTCTCGAAAGAGAGACC ((((((....)))..))) | -29.6 kcal/mol | 54.9 °C |
| GGTTTGGGAAACCAAGTC (..((((....))))..) | -15.4 kcal/mol | 28.1 °C |
| GTATCCCGAAAGGGTTAC (((.(((....))).))) | -21 kcal/mol | 47.4 °C |
| GTAAACGGAAACGCTTAC ((((.((....)).)))) | -29.5 kcal/mol | 37.1 °C |
| GGGGTAGGAAACTACTCC ((.((((....)))).)) | -30.1 kcal/mol | 47.6 °C |
| GACCGAGGAAACTCGATC ((.((((....)))).)) | -21.1 kcal/mol | 40.7 °C |
| GATCTAGGATTAGATC ((((((....)))))) | -29.1 kcal/mol | 44.8 °C |
| GGAAACGAAAGTTCCTCC ((((((....)))..))) | -18.3 kcal/mol | 44.1 °C |
| GATCACATTTGTGATC ((((((....)))))) | -40.8 kcal/mol | 59.3 °C |
| GCTGTTTCGAAAGAAAGC (((..(((....)))))) | -15.7 kcal/mol | 27.6 °C |
| GCATTCGAAAGAAGTGC ((((((....))).))) | -23.2 kcal/mol | 40.2 °C |
| GTGTGGCGAAAGCCTCAC (((.(((....))).))) | -29.7 kcal/mol | 58.9 °C |
| GGTACCGGAAACGGTATC (.(((((....))))).) | -23.9 kcal/mol | 51.6 °C |
| GAGTCCGAAAGGACGCTC ((((((....)))..))) | -13.6 kcal/mol | 64.2 °C |
| GATCGTTATGACGATC ((((((....)))))) | -38.6 kcal/mol | 55.9 °C |
| GACTGCGAAAGCAGGGTC ((((((....)))..))) | -12.4 kcal/mol | 62.2 °C |
| GATCTTTCGCAAGATC ((((((....)))))) | -32.4 kcal/mol | 43.5 °C |
| GGGCTGGGAAACCAACCC (((.(((....))).))) | -30 kcal/mol | 49 °C |
| CGGATGCGGAAACGCCCG (((..(((....)))))) | -23.4 kcal/mol | 46.9 °C |
| GTTCCCACGAAAGTGAAC (((..(((....)))))) | -10 kcal/mol | 25.7 °C |
| GCTCAGGGAAACTTGAGC (((((.(....).))))) | -33.3 kcal/mol | 48.7 °C |
| GTCAAAGGAAACCTTGAC (((((.(....).))))) | -26.9 kcal/mol | 38.2 °C |
| GGCAAGGGAAACCTTGTC (.(((((....))))).) | -31.7 kcal/mol | 50.6 °C |
